Bioassay records (PubChem BioAssay)
Most compounds without a hit are left out; they make up all but 2.5% or so of the library.
MEKK3 PB1 HTS – modulators of MEKK3-MEK5 PB1 binding, primary screen, biochemical, wildtype MEKK3, multiplex bead flow cytometry, Alexa488-MEK5; Mitogen-activated protein kinase kinase kinase 3 (Homo sapiens), Q99759; bead-based flow cytometry, Alexa488-MEK5 binding to MEKK3; actives lie on both sides; 0 = blocked by unlabeled MEK5, 100 = vehicle; binding response (% of control), % at 10 µM; hit rate 1.4% among 290,000;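 active means binding response more than 3 SD above or below the average of its plate-row segment, actives on both sides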;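 further: Alexa488 bead fluorescence after subtracting the streptavidin-only scavenger bead signal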
Target sequence (Q99759 whole entry, looked up): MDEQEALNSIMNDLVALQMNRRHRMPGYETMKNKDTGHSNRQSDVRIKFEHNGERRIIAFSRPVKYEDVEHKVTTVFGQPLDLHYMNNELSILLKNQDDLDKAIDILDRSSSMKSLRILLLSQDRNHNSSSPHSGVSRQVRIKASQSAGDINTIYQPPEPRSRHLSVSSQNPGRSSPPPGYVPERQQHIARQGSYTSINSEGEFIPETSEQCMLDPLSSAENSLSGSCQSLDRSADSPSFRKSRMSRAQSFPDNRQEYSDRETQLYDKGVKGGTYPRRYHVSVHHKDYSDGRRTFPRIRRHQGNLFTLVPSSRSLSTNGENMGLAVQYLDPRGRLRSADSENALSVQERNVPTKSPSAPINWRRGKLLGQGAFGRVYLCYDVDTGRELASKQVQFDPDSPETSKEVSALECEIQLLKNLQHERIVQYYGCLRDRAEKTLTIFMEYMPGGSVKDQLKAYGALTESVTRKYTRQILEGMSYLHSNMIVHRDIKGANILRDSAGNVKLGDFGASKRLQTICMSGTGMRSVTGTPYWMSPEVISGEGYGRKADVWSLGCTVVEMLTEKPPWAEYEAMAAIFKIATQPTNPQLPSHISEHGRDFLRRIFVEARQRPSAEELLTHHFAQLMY
MEKK2wt PB1 HTS – modulators of MEK5 binding to wildtype MEKK2, primary screen, biochemical, multiplex bead flow cytometry, Alexa488-MEK5; Mitogen-activated protein kinase kinase kinase 2 (Homo sapiens), Q9Y2U5; Alexa488-MEK5 binding to MEKK2 WT; actives lie on both sides; binding response (% of control), % at 10 µM; hit rate 1.1% among 290,000; AID 1531, 2009; in the data active means binding response below about 67% or above about 130%
T cell modulator – modulators of CD8 T cell-vesicle binding, primary screen, mouse 2C CD8+ T cells, flow cytometry; 2C CD8+ T cell-vesicle binding; stronger effect = lower value; response (vesicle binding), % at 7 µM; hit rate 0.068% among 330,000;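 active means response, share of CD8 T cells binding vesicles, and their 90th percentile fluorescence all below set limits, cut at about 80% in these data, passing the limit was not always enough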;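 further: values below 100% mean blocked vesicle binding to the CD8+ T cells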
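Test system: purified 2C TCR transgenic mouse naive CD8+ T cells. Probe or stimulus: QL9-peptide-loaded Drosophila micro-vesicles bearing Ld, ICAM-1 and B7-1. Incubation: binding step 1.5 h, 37 °C, antibody labelling 20 min, ice. Measured by: flow cytometry of vesicle-bound cells.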
UCH37 inh – inhibitors of human UCH37 deubiquitinase, primary screen, biochemical, Ub-AMC cleavage, fluorescence. hit rate 0.33% among 330,000. purified proteasome/UCH37. AID 588478, 2011. inhibition, % (test concentration not listed). Ubiquitin carboxyl-terminal hydrolase isozyme L5 (Homo sapiens), Q9Y5K5;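 active means mean inhibition over replicate wells above about 20%, limit read from the data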;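 further: 0% = compound-free wells with enzyme and 100% = wells lacking proteasome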
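Material: human UCH37 enzyme supplied as purified proteasome complex. Measure: % inhibition of Ub-AMC cleavage fluorescence. Medium: pH 7.4 Tris-HCl (50 mM) with ovalbumin, ATP-MgCl2, DTT. Times: 30 min preincubation with enzyme, 25 min cleavage at room temperature. Detection: AMC fluorescence intensity at 355/460 nm.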
Rce1 inh – yeast Rce1p protease inhibitors, primary screen, biochemical, fluorescence, cell-free homogeneous; CAAX prenyl protease 2 (Saccharomyces cerevisiae (strain ATCC 204508 / S288c)), Q03530; yeast membranes, quenched prenylated peptide cleavage fluorescence; calls only; hit rate 0.27% among 290,000;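 active means fall in fluorescence gain of 50% or more versus controls, with final raw signal at or below 3038400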;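 further: plate controls were neutral control wells for no effect and wells lacking membranes for full effect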
MEKK2 mut-MEK5 – MEK5 binding signal on mutant MEKK2 PB1, primary screen, biochemical, multiplex bead flow cytometry, Alexa488-MEK5; Alexa488-MEK5 binding to MEKK2 mutant; percent response, % at 10 µM; hit rate 0.35% among 290,000; AID 1530, 2009; in the data active means percent response above about 24%, passing the limit was not always enough
MEKK2wt confirm – modulators of MEK5 binding to wildtype MEKK2, confirmation, biochemical, single concentration, multiplex bead flow cytometry. shares compounds with MEKK3 PB1 HTS. Alexa488-MEK5 binding to MEKK2 WT; actives lie on both sides. binding response (% of control), % at 10 µM. hit rate 2.4% among 5,900; in the data active means binding response below about 16% or above about 210%; inactive means in between
MEKK2mut-MEK5 – mutant MEKK2 PB1-MEK5 binding signal retest – biochemical, single concentration, multiplex bead flow cytometry, confirmation; shares compounds with MEKK3 PB1 HTS; Alexa488-MEK5 binding to MEKK2 mutant; percent response, % at 10 µM; hit rate 2% among 5,900; in the data active means percent response mostly above about 71%, no sharp cut-off; inactive means mostly below about 38%;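 further: higher means compound restores mutant binding toward wildtype level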
MEKK3-MEK5 inh – MEKK3 wild-type PB1 binding to MEK5, inhibitors, confirmation, biochemical, bead multiplex flow cytometry, single concentration, wildtype. Alexa488-MEK5 binding to MEKK3; stronger effect = lower value. binding response (% of control), % at 10 µM. hit rate 1.8% among 5,900. shares compounds with MEKK3 PB1 HTS. AID 1894, 2009;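 active means binding response below 72% of control, or above a set upper limit, though filed actives all read lower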;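 further: 100% = DMSO only wells and 0% = binding blocked by excess unlabeled MEK5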
Starred values were filed as active, the others as inactive; i = inactive; / = not tested or not shown; [ ] = dose if it differs, or a comment.

SMILES	MEKK3 PB1 HTS	MEKK2wt PB1 HTS	T cell modulator	UCH37 inh	Rce1 inh	MEKK2 mut-MEK5	MEKK2wt confirm	MEKK2mut-MEK5	MEKK3-MEK5 inh
CCCCNCC(=O)Nc1sc(C)c(C)c1C(=O)OCC	79*[inhibitor]	102	255	5	i	-2	108	8	108
CSc1ccccc1NC(=O)CN(C)CC(=O)Nc1cc(C)ccc1C	68*[inhibitor]	96	139	1	i	-2	99	-13	99
CCOc1ccc(OCc2cccc(C(=O)Nc3ccc(CN4CCCCC4)cc3)c2)cc1	113	161*	306	2	i	6	138	43	107
Cc1ccc(C(=O)NN=CC2CC=CCC2)cc1[N+](=O)[O-] (stereo not given)	/	/	/	6	/	/	/	/	/
COc1ccc(/C=C/C(=O)OCC(=O)Nc2cc(C(N)=O)cc(C(N)=O)c2)cc1	106	108	160	/	i	3	/	/	/
C/C=C(\C)C(=O)NCCN1C2=NC[C@@H](C)N2C[C@H]1Cc1ccc(O)cc1	102	111	535	2	i	9	/	/	/
CC1=Nc2ccccc2/C1=C/c1c(N)n2c(S(=O)(=O)C(C)C)nsc2nc1=O	86	78	481	5	/	-18	/	/	/
COc1ccc(N2CC(C)Cn3c2nc2c3c(=O)n(Cc3ccccc3)c(=O)n2C)c(OC)c1 (stereo not given)	73*[inhibitor]	82	276	2	i	-2	98	-7	105
CCN(CC)CCOC(=O)c1ccc(N/C=C(/C#N)c2nc(-c3ccc(OC)cc3)cs2)cc1	22*[inhibitor]	72	364	7	i	19	212*	31	84
CCCCC1=CC2=C(c3ccco3)C(=O)C(C)(OC(=O)c3ccc(OC)cc3)C(=O)C2=CN1C(CO)CO (stereo not given)	115	144*	171	4	i	4	97	-1	97
COC(=O)c1ccc(C=NNC(=O)c2ccc(C)cc2Cl)cc1	/	/	/	2	/	/	/	/	/
N#CC1=C(N)OC(c2ccccc2)=C(C#N)C1c1ccc2c(c1)OCO2 (stereo not given)	133*	122	576	4	/	6	103	4	92
Cc1ccc(CNC(=O)COC(=O)Cn2nc(C)c([N+](=O)[O-])c2C)cc1	101	104	467	-1	i	3	/	/	/
COC(=O)c1ccc(C=NNC(=O)CC(=O)NC2CCCCC2)cc1	/	/	/	3	/	/	/	/	/
Cc1ccccc1OCCNC(=O)CNC(=O)c1ccccc1O	79*[inhibitor]	76	134	-20	i	-9	103	4	103
Cc1c(/C=C2\SC(=O)N(CC(=O)Nc3ccc4c(c3)OCO4)C2=O)c2ccccc2n1C	2.0*[inhibitor]	-2.0*[inhibitor]	254	-2	i	-21	97	-2	99
CN(C)CCCN(C(=O)CCc1ccccc1)c1nc2ccc(Br)cc2s1	113	233*	55	4	i	43	176	42	108
CCS(=O)(=O)c1nc(S(=O)(=O)c2ccc(Cl)cc2)c(N2CCc3ccccc3C2)s1	135*	102	366	5	i	0	100	3	103
CSCCC(C(=O)OCC(=O)c1ccc(C)c(C)c1)N1C(=O)c2cc(Cl)c(Cl)cc2C1=O (stereo not given)	2.0*[inhibitor]	2.0*[inhibitor]	152	5	i	-15	90	-4	97
CC[n+]1cccc(-c2nc3ccccc3s2)c1	116	103	423	1	/	-7	/	/	/
Cc1nc2sccn2c(=O)c1CCN1CCC(=C(c2ccccc2)c2ccc(F)cc2)CC1	120	157*	600	5	i	13	123	4	101
CN1CCC2(CC1)N=C(c1ccc(F)cc1)C(=S)N2C(=O)c1ccc(C(C)(C)C)cc1	101	147*	205	6	i	44	115	2	99
CCC(=O)N(C)CCc1cc2c(c(OC)c1/C=N/NC(=O)c1ccc(Br)cc1)OCO2	131*	99	288	/	i	0	67	-10	85
CC(=NNC(=O)OC(C)(C)C)c1ccc[nH]1	/	/	/	4	/	/	/	/	/
O=C(/C=C/Nc1ccc(Cc2ccc(N/C=C/C(=O)C(F)(F)F)cc2)cc1)C(F)(F)F	134*	102	176	-61	i	0	103	0	102
Cc1[nH]c2ccccc2c1CN1CCC(Cc2ccccc2)CC1	103	145*	i	6	i	30	138	28	107
COc1ccc(-c2nn(-c3ccccc3)cc2C=NNc2ccccn2)cc1	/	/	/	-3	/	/	/	/	/
COc1ccccc1OCC(=O)NN=C1CCCCc2ccccc21	/	/	/	3	/	/	/	/	/
